Test results reported in ChEMBL document CHEMBL4052814, “GNE-781, A Highly Advanced Potent and Selective Bromodomain Inhibitor of Cyclic Adenosine Monophosphate Response Element Binding Protein, Binding Protein (CBP)” (J Med Chem, 2017).
Calls of active or inactive are those of the source. The calls are words filed in the database; no cut-off is given here.

Key:
[1] = target: Bromodomain-containing protein 4 (Homo sapiens, UniProt O60885); assay: Displacement of biotinylated histone H3K14 peptide ligand from human recombinant His-tagged BRD4 bromodomain-1 measured after 10 mins by TR-FRET assay
CREB-binding protein = CREB-binding protein (Homo sapiens, UniProt Q92793); assay: Inhibition of Halo-tagged histone H3.3 binding to NanoLuc luciferase conjugated human CBP expressed in HEK293 cells after overnight incubation by BRET assay; assay type: cell-based
CREB-binding protein, sequence (Q92793 whole entry): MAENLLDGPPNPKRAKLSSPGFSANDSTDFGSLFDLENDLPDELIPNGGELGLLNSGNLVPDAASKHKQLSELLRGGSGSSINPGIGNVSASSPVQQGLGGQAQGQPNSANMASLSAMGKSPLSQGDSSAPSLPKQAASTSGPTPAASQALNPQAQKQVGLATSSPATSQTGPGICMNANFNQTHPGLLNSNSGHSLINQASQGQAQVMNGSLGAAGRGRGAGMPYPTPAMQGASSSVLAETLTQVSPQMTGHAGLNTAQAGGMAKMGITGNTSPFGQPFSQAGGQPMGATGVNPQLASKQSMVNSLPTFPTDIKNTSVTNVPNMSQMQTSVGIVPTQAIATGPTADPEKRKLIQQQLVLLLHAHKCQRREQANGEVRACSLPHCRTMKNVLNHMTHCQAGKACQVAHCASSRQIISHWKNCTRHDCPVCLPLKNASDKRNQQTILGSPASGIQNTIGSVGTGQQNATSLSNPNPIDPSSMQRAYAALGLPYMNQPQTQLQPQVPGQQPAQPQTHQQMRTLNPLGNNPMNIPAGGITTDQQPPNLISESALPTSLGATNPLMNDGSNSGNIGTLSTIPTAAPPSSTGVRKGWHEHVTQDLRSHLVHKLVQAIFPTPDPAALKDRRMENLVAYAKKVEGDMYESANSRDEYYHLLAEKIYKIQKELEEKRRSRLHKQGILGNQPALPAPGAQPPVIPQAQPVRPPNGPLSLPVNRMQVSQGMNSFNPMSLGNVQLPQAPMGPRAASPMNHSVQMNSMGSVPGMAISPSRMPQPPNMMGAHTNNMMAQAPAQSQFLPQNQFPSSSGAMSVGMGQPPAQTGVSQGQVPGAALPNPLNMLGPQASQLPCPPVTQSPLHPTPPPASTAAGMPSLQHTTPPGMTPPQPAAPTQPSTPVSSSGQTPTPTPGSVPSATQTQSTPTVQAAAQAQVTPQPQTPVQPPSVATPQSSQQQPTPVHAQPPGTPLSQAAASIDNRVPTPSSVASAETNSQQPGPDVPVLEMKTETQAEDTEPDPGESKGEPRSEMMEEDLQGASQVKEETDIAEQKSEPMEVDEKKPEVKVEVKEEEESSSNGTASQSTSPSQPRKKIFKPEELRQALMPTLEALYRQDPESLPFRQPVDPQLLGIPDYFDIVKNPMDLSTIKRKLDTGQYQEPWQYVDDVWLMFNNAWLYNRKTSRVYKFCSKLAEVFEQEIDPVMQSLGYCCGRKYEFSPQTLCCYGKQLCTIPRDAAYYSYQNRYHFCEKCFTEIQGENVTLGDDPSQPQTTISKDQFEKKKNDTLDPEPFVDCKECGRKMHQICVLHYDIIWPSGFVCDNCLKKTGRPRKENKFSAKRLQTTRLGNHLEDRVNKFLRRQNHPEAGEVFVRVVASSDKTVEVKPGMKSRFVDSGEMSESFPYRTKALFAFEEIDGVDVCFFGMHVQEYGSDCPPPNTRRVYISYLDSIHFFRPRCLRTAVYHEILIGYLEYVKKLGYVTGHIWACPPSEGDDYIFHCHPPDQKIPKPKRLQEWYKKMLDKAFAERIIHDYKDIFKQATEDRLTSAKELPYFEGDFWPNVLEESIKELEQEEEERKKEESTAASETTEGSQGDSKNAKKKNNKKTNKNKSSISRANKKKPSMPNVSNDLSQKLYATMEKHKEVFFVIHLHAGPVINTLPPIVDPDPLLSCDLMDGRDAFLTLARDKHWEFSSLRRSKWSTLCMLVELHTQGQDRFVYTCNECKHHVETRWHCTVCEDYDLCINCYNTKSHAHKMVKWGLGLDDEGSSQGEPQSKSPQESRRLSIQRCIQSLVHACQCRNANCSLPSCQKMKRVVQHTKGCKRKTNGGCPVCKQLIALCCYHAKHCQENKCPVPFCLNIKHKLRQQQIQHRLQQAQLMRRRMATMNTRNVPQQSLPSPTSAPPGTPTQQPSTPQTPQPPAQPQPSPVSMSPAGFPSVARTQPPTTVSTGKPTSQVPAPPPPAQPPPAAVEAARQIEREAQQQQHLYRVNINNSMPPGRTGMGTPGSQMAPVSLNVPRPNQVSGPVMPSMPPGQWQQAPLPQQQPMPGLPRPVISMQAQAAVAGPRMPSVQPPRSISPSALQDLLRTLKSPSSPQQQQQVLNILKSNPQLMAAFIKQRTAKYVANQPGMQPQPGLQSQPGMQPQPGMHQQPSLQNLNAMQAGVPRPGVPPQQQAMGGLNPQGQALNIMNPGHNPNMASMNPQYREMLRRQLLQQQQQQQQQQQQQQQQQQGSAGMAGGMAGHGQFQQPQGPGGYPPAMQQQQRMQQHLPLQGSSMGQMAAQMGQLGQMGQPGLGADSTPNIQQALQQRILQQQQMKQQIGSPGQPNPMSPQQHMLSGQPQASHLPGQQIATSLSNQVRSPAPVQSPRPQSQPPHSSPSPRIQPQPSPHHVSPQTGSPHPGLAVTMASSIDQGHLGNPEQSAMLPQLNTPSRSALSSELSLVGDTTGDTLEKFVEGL

[2] = Antitumor activity against human MOLM16 cells xenografted in C.B-17 SCID beige mouse assessed as tumor growth inhibition at 30 mg/kg administered via oral gavage as bid for 21 days relative to control; assay type: functional; settings: read-out: TGI
Method in brief: (§1)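 Female C.B-17 SCID.bg mice received 5 million MOLM-16 cells s.c. in HBSS/Matrigel in the right flank. Dosing began at 130–300 mm3: oral gavage BID for 21 days in 0.5% methylcellulose, 0.2% Tween 80, n=10/group. Caliper volumes taken; %TGI computed from the area under the mixed-model spline-fitted curve per day versus vehicle.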

Mus musculus [3] = assay: In vivo inhibition of CBP in human MOLM16 cells xenografted in C.B-17 SCID beige mouse assessed as suppression of MYC transcript levels at 3 mg/kg administered via oral gavage as bid for 21 days measured 2 to 8 hrs post last dose by real time-PCR method; assay type: functional, organism-based
Homo sapiens = organism: Homo sapiens; assay: Selectivity ratio of IC50 for human recombinant His-tagged BRD4 bromodomain-1 to IC50 for human recombinant His-tagged P300
Plasma = assay: Drug uptake in plasma of C.B-17 SCID beige mouse xenografted with human MOLM16 cells at 3 to 30 mg/kg administered via oral gavage as bid for 21 days measured 2 to 24 hrs post last dose by LC-MS/MS method; assay type: ADME, organism-based; settings: in vivo
[4] = Antitumor activity against human MOLM16 cells xenografted in C.B-17 SCID beige mouse assessed as tumor growth inhibition at 3 mg/kg administered via oral gavage as bid for 21 days relative to control; assay type: functional; settings: read-out: TGI; method in brief: as §1
Mus musculus [5] = assay: In vivo inhibition of CBP in human MOLM16 cells xenografted in C.B-17 SCID beige mouse assessed as suppression of MYC transcript levels at 30 mg/kg administered via oral gavage […] measured 2 hrs post last dose by real time-PCR method relative to control; assay type: functional
Method in brief: (§2)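 MOLM-16 subcutaneous xenografts in SCID beige mice received single oral doses of 3–30 mg/kg (n=3/group). Tumors were taken at time points from 2 to 24 h. MYC transcript was measured in tumor RNA by one-step TaqMan qRT-PCR with ACTB as housekeeping gene. Results are given relative to vehicle-treated animals by the comparative Ct method.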

Cytochrome P450 2C19 = Cytochrome P450 2C19 (Homo sapiens, UniProt P33261); assay: Inhibition of CYP2C19 (unknown origin); assay type: ADME
Cytochrome P450 2C19, sequence (P33261 whole entry): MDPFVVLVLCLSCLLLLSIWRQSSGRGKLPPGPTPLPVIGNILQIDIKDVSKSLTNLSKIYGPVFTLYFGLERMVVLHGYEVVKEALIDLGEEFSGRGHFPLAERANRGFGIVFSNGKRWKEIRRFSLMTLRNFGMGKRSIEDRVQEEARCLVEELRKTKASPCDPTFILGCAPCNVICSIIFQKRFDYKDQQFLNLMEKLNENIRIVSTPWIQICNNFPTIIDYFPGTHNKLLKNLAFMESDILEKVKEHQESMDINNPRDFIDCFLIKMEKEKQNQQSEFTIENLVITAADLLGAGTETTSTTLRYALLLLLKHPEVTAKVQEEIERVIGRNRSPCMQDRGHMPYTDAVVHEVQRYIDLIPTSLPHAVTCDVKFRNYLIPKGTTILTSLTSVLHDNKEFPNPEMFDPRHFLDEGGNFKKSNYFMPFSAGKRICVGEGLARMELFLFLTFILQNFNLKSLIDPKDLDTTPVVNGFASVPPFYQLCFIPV

[6] = Antitumor activity against human MOLM16 cells xenografted in C.B-17 SCID beige mouse assessed as tumor growth inhibition at 10 mg/kg administered via oral gavage as bid for 21 days relative to control; assay type: functional; settings: read-out: TGI; method in brief: as §1
Cytochrome P450 2D6 = Cytochrome P450 2D6 (Homo sapiens, UniProt P10635); assay: Inhibition of CYP2D6 (unknown origin); assay type: ADME
Cytochrome P450 2D6, sequence (P10635 whole entry): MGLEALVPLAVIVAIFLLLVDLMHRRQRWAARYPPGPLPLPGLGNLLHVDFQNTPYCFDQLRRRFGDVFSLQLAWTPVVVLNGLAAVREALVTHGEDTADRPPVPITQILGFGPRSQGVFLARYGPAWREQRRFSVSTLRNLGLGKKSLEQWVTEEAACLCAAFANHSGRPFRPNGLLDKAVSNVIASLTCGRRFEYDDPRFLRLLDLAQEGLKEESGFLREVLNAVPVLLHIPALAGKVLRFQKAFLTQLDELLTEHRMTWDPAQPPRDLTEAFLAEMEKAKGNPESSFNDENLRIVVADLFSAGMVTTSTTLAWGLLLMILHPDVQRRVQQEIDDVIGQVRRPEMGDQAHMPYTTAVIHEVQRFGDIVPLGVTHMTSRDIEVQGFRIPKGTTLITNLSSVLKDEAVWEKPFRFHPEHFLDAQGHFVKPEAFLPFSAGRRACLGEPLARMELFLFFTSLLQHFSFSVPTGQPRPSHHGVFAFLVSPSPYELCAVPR

Cytochrome P450 2C9 = Cytochrome P450 2C9 (Homo sapiens, UniProt P11712); assay: Inhibition of CYP2C9 (unknown origin); assay type: ADME
Cytochrome P450 2C9, sequence (P11712 whole entry): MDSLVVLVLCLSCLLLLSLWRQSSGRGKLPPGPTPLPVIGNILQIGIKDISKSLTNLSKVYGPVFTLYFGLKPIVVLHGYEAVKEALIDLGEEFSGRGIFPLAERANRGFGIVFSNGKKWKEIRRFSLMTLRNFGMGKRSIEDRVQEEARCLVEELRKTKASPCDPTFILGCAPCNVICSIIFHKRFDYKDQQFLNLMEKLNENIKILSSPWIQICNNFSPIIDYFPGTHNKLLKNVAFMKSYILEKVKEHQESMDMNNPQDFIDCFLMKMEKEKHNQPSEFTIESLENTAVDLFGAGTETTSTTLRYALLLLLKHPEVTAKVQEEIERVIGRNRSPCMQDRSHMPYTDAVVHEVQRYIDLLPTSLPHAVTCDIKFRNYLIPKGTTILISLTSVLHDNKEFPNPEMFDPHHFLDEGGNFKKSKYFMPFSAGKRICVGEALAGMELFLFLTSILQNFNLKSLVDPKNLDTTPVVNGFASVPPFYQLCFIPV

Mus musculus [7] = assay: In vivo inhibition of CBP in human MOLM16 cells xenografted in C.B-17 SCID beige mouse assessed as MYC transcript levels at 3 mg/kg administered via oral gavage as bid for 21 days measured 16 hrs post last dose by real time-PCR method; assay type: functional; set-up: scale not given: the % may be the effect or the level left
Mus musculus [8] = assay: Toxicity in C.B-17 SCID beige mouse xenografted with human MOLM-16 cells assessed as decrease in body weight at 3 to 30 mg/kg administered via oral gavage as bid for 21 days measured during compound dosing; settings: in vivo
[9] = Drug uptake in tumor of C.B-17 SCID beige mouse xenografted with human MOLM16 cells at 3 to 30 mg/kg administered via oral gavage […] measured 2 to 24 hrs post last dose by LC-MS/MS method; assay type: ADME, organism-based, Neoplasm; settings: in vivo
Method in brief: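 In MOLM-16 xenograft mice given single oral doses of 3–30 mg/kg, plasma and tumor were sampled from 2 to 24 h. Tumor was homogenized in 4 volumes of water. Both matrices were extracted with acetonitrile with labetalol as internal standard and measured by LC-MS/MS. Levels were corrected for plasma protein and tissue binding to give unbound concentrations.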

Mus musculus [10] = assay: In vivo inhibition of CBP in human MOLM16 cells xenografted in C.B-17 SCID beige mouse assessed as suppression of MYC transcript levels at 10 mg/kg administered via oral gavage […] measured 2 hrs post last dose by real time-PCR method relative to control; assay type: functional; method in brief: as §2

| SMILES | IC50 [1] | IC50 (CREB-binding protein) | inhibition in vivo at 30 mg/kg [2] | inhibition (Mus musculus [3]) | Ratio IC50 (Homo sapiens) | Drug uptake (Plasma) | inhibition in vivo at 3 mg/kg [4] | Imax (Mus musculus [5]) | IC50 (Cytochrome P450 2C19) | inhibition in vivo at 10 mg/kg [6] | IC50 (Cytochrome P450 2D6) | IC50 (Cytochrome P450 2C9) | Activity (Mus musculus [7]) | %max (Mus musculus [8]) | Drug uptake [9] | Imax (Mus musculus [10]) |
| --- | --- | --- | --- | --- | --- | --- | --- | --- | --- | --- | --- | --- | --- | --- | --- | --- |
| CC(=O)N1CCc2c(c(N3CCCc4cc(-c5cnn(C)c5)c(C(F)F)cc43)nn2C2CCOCC2)C1 | 4.2 µM | 0.012 µM | – | – | – | – | – | – | – | – | – | – | – | – | – | – |
| CNC(=O)N1CCc2c(c(N3CCCc4cc(-c5cnn(C)c5)c(C(F)F)cc43)nn2C2CCOCC2)C1 | – | – | 89% | Active | 4250 | Active | 73% | 88% | > 10 µM | 71% | > 10 µM | > 10 µM | 150% | 3.7% | Active | 87% |
